Assay results published in ChEMBL document CHEMBL4346701, “Synthesis and biological evaluation of tryptophan-derived rhodanine derivatives as PTP1B inhibitors and anti-bacterial agents” (Eur J Med Chem, 2019).
≈ marks a conversion by molar mass, not a printed value.

How the values were obtained:
Staphylococcus aureus [1] = assay: Antibacterial activity against Staphylococcus aureus KCTC503 assessed as reduction in bacterial cell growth incubated for 24 hrs by ELISA; format: functional; details: KCTC503, 24 h
In short: (§1)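 MICs determined by serial dilution in 96-well microtiter plates. The strain panel included Gram-positive S. aureus strains and multidrug-resistant clinical isolates. Gatifloxacin, moxifloxacin, norfloxacin and oxacillin served as antibacterial positive controls.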

Staphylococcus aureus [2] = assay: Antibacterial activity against Methicillin-resistant Staphylococcus aureus CCARM 3167 assessed as reduction in bacterial cell growth incubated for 24 hrs by ELISA; format: functional; details: CCARM 3167, 24 h; in short: as §1
Streptococcus mutans = assay: Antibacterial activity against Streptococcus mutans KCTC3289 assessed as reduction in bacterial cell growth incubated for 24 hrs by ELISA; format: functional; details: KCTC3289, 24 h
In short: (§2)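 MIC determined by serial dilution in 96-well microtiter plates. Strains used were E. coli 1924 and P. aeruginosa 2742 (Gram-negative), S. mutans 3289 (Gram-positive) and the fungus C. albicans 7535. Gatifloxacin, moxifloxacin, norfloxacin and oxacillin served as antibacterial reference agents, and fluconazole as the antifungal reference.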

[3] = biological target: T1, Tyrosine-protein phosphatase non-receptor type 1 (Homo sapiens, UniProt P18031); assay: Inhibition of human recombinant GST-tagged PTP1B expressed in Escherichia coli BL21 (DE3) using pNPP as substrate measured for 2 mins by colorimetric analysis
T1 sequence (P18031 whole entry): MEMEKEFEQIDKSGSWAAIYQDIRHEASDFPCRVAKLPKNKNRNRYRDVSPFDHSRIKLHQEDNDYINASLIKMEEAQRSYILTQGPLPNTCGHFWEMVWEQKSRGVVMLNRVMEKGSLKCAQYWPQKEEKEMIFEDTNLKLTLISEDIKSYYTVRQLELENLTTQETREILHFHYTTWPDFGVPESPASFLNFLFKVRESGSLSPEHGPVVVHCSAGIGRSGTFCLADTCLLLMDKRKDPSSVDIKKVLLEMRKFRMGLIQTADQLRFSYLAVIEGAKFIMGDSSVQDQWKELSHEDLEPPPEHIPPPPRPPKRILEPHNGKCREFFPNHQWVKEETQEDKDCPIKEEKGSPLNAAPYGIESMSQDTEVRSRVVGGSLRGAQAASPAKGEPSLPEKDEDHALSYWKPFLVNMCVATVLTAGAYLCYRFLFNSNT

Pseudomonas aeruginosa = assay: Antibacterial activity against Pseudomonas aeruginosa 2742 assessed as reduction in bacterial cell growth incubated for 24 hrs by ELISA; format: functional; details: Pseudomonas aeruginosa, 2742, 24 h; in short: as §2
Staphylococcus aureus [4] = assay: Antibacterial activity against Methicillin-resistant Staphylococcus aureus CCARM 3506 assessed as reduction in bacterial cell growth incubated for 24 hrs by ELISA; format: functional; details: CCARM 3506, 24 h; in short: as §1
Staphylococcus aureus [5] = assay: Antibacterial activity against Quinolone-resistant Staphylococcus aureus CCARM 3505 assessed as reduction in bacterial cell growth incubated for 24 hrs by ELISA; format: functional; details: CCARM 3505, 24 h; in short: as §1
Staphylococcus aureus [6] = assay: Antibacterial activity against Quinolone-resistant Staphylococcus aureus CCARM 3519 assessed as reduction in bacterial cell growth incubated for 24 hrs by ELISA; format: functional; details: CCARM 3519, 24 h; in short: as §1
Staphylococcus aureus [7] = assay: Antibacterial activity against Staphylococcus aureus KCTC209 assessed as reduction in bacterial cell growth incubated for 24 hrs by ELISA; format: functional; details: KCTC209, 24 h; in short: as §1
Escherichia coli = assay: Antibacterial activity against Escherichia coli 1924 assessed as reduction in bacterial cell growth incubated for 24 hrs by ELISA; format: functional; details: Escherichia coli, 1924, 24 h; in short: as §2
Candida albicans = assay: Antifungal activity against Candida albicans 7535 assessed as reduction in bacterial cell growth incubated for 24 hrs by ELISA; format: functional; details: Candida albicans, 7535, 24 h; in short: as §2
Staphylococcus aureus [8] = assay: Antibacterial activity against Staphylococcus aureus RN4220 assessed as reduction in bacterial cell growth incubated for 24 hrs by ELISA; format: functional; details: RN4220, 24 h; in short: as §1

With `O=C(O)C(Cc1c[nH]c2ccccc12)N1C(=O)/C(=C/c2ccc(OCc3ccccc3)cc2)SC1=S` (centres undefined) the MIC (Staphylococcus aureus [1]) was 8 µg/mL (≈ 15.5 µM), the MIC (Staphylococcus aureus [2]) was 8 µg/mL (≈ 15.5 µM) and the MIC (Streptococcus mutans) was 4 µg/mL (≈ 7.77 µM). The IC50 [3] was 5.52 µM, the MIC (Pseudomonas aeruginosa) was > 64 µg/mL and the MIC (Staphylococcus aureus [4]) was 8 µg/mL (≈ 15.5 µM). For the same compound, the MIC (Staphylococcus aureus [5]) was 8 µg/mL (≈ 15.5 µM), the MIC (Staphylococcus aureus [6]) was 8 µg/mL (≈ 15.5 µM) and the MIC (Staphylococcus aureus [7]) was 8 µg/mL (≈ 15.5 µM). For the same compound, the MIC (Escherichia coli) was 8 µg/mL (≈ 15.5 µM), the MIC (Candida albicans) was > 64 µg/mL and the MIC (Staphylococcus aureus [8]) was 4 µg/mL (≈ 7.77 µM).
`CCn1cc(C(=O)O)c(=O)c2cc(F)c(N3CCNCC3)cc21` [NORFLOXACIN] was tested, and the MIC (Staphylococcus aureus [2]) was 8 µg/mL (≈ 25.1 µM), the MIC (Staphylococcus aureus [4]) was 4 µg/mL (≈ 12.5 µM) and the MIC (Staphylococcus aureus [5]) was > 64 µg/mL. The MIC (Staphylococcus aureus [6]) was > 64 µg/mL.
In the case of `O=C(O)C(Cc1c[nH]c2ccccc12)N1C(=O)/C(=C/c2cccc(OCc3ccc(Br)cc3)c2)SC1=S` (centres undefined), the MIC (Staphylococcus aureus [1]) is reported as 4 µg/mL (≈ 6.74 µM), the MIC (Staphylococcus aureus [2]) is reported as 8 µg/mL (≈ 13.5 µM) and the MIC (Streptococcus mutans) is reported as 4 µg/mL (≈ 6.74 µM). For the same compound, the IC50 [3] was 2.7 µM, the MIC (Pseudomonas aeruginosa) was > 64 µg/mL and the MIC (Staphylococcus aureus [4]) was 8 µg/mL (≈ 13.5 µM). For the same compound, the MIC (Staphylococcus aureus [5]) was 8 µg/mL (≈ 13.5 µM), the MIC (Staphylococcus aureus [6]) was 4 µg/mL (≈ 6.74 µM) and the MIC (Staphylococcus aureus [7]) was 4 µg/mL (≈ 6.74 µM). For the same compound, the MIC (Escherichia coli) was 8 µg/mL (≈ 13.5 µM), the MIC (Candida albicans) was > 64 µg/mL and the MIC (Staphylococcus aureus [8]) was 2 µg/mL (≈ 3.37 µM).
`O=C(O)C(Cc1c[nH]c2ccccc12)N1C(=O)/C(=C/c2ccc3cc(OCc4ccccc4Cl)ccc3c2)SC1=S` (centres undefined) gave an MIC (Staphylococcus aureus [2]) of 2 µg/mL (≈ 3.34 µM), an MIC (Streptococcus mutans) of 2 µg/mL (≈ 3.34 µM) and an IC50 [3] of 0.8 µM. For the same compound, the MIC (Pseudomonas aeruginosa) was > 64 µg/mL, the MIC (Staphylococcus aureus [4]) was 4 µg/mL (≈ 6.68 µM) and the MIC (Staphylococcus aureus [5]) was 4 µg/mL (≈ 6.68 µM). The MIC (Staphylococcus aureus [6]) was 4 µg/mL (≈ 6.68 µM), the MIC (Escherichia coli) was 4 µg/mL (≈ 6.68 µM) and the MIC (Candida albicans) was > 64 µg/mL. For the same compound, the MIC (Staphylococcus aureus [8]) was 4 µg/mL (≈ 6.68 µM).
`COc1cccc(COc2ccc3cc(/C=C4\SC(=S)N(C(Cc5c[nH]c6ccccc56)C(=O)O)C4=O)ccc3c2)c1` (centres undefined) showed an MIC (Staphylococcus aureus [2]) of 8 µg/mL (≈ 13.5 µM), an MIC (Streptococcus mutans) of 8 µg/mL (≈ 13.5 µM) and an IC50 [3] of 1.67 µM. For the same compound, the MIC (Pseudomonas aeruginosa) was > 64 µg/mL, the MIC (Staphylococcus aureus [4]) was 16 µg/mL (≈ 26.9 µM) and the MIC (Staphylococcus aureus [5]) was 8 µg/mL (≈ 13.5 µM). The MIC (Staphylococcus aureus [6]) was 16 µg/mL (≈ 26.9 µM), the MIC (Escherichia coli) was 16 µg/mL (≈ 26.9 µM) and the MIC (Candida albicans) was > 64 µg/mL. For the same compound, the MIC (Staphylococcus aureus [8]) was 8 µg/mL (≈ 13.5 µM).
Compound `COc1cc(/C=C2\SC(=S)N(C(Cc3c[nH]c4ccccc34)C(=O)O)C2=O)ccc1OCc1ccc(Cl)cc1` (centres undefined) has an MIC (Staphylococcus aureus [1]) of 4 µg/mL (≈ 6.91 µM), an MIC (Staphylococcus aureus [2]) of 4 µg/mL (≈ 6.91 µM) and an MIC (Streptococcus mutans) of 4 µg/mL (≈ 6.91 µM). For the same compound, the IC50 [3] was 4.36 µM, the MIC (Pseudomonas aeruginosa) was > 64 µg/mL and the MIC (Staphylococcus aureus [4]) was 4 µg/mL (≈ 6.91 µM). It also gave an MIC (Staphylococcus aureus [5]) of 4 µg/mL (≈ 6.91 µM), an MIC (Staphylococcus aureus [6]) of 4 µg/mL (≈ 6.91 µM) and an MIC (Staphylococcus aureus [7]) of 4 µg/mL (≈ 6.91 µM). For the same compound, the MIC (Escherichia coli) was 4 µg/mL (≈ 6.91 µM), the MIC (Candida albicans) was > 64 µg/mL and the MIC (Staphylococcus aureus [8]) was 2 µg/mL (≈ 3.45 µM).
`COc1ccccc1COc1ccc2cc(/C=C3\SC(=S)N(C(Cc4c[nH]c5ccccc45)C(=O)O)C3=O)ccc2c1` (centres undefined) was tested, and the MIC (Staphylococcus aureus [2]) was 8 µg/mL (≈ 13.5 µM), the MIC (Streptococcus mutans) was 8 µg/mL (≈ 13.5 µM) and the IC50 [3] was 1.53 µM. For the same compound, the MIC (Pseudomonas aeruginosa) was > 64 µg/mL, the MIC (Staphylococcus aureus [4]) was 8 µg/mL (≈ 13.5 µM) and the MIC (Staphylococcus aureus [5]) was 8 µg/mL (≈ 13.5 µM). The MIC (Staphylococcus aureus [6]) was 8 µg/mL (≈ 13.5 µM), the MIC (Escherichia coli) was 16 µg/mL (≈ 26.9 µM) and the MIC (Candida albicans) was > 64 µg/mL. The MIC (Staphylococcus aureus [8]) was 8 µg/mL (≈ 13.5 µM).
`O=C(O)C(Cc1c[nH]c2ccccc12)N1C(=O)/C(=C/c2cccc(OCc3ccccc3)c2)SC1=S` (centres undefined) was tested, and the MIC (Staphylococcus aureus [1]) was 8 µg/mL (≈ 15.5 µM), the MIC (Staphylococcus aureus [2]) was 8 µg/mL (≈ 15.5 µM) and the MIC (Streptococcus mutans) was 8 µg/mL (≈ 15.5 µM). For the same compound, the IC50 [3] was 8.23 µM, the MIC (Pseudomonas aeruginosa) was > 64 µg/mL and the MIC (Staphylococcus aureus [4]) was 8 µg/mL (≈ 15.5 µM). It also gave an MIC (Staphylococcus aureus [5]) of 8 µg/mL (≈ 15.5 µM), an MIC (Staphylococcus aureus [6]) of 8 µg/mL (≈ 15.5 µM) and an MIC (Staphylococcus aureus [7]) of 8 µg/mL (≈ 15.5 µM). The MIC (Escherichia coli) was 8 µg/mL (≈ 15.5 µM), the MIC (Candida albicans) was > 64 µg/mL and the MIC (Staphylococcus aureus [8]) was 4 µg/mL (≈ 7.77 µM).
With `COc1cc(/C=C2\SC(=S)N(C(Cc3c[nH]c4ccccc34)C(=O)O)C2=O)ccc1OCc1ccc(Br)cc1` (centres undefined) the MIC (Staphylococcus aureus [1]) was 4 µg/mL (≈ 6.41 µM), the MIC (Staphylococcus aureus [2]) was 4 µg/mL (≈ 6.41 µM) and the MIC (Streptococcus mutans) was 8 µg/mL (≈ 12.8 µM). The IC50 [3] was 3.18 µM, the MIC (Pseudomonas aeruginosa) was > 64 µg/mL and the MIC (Staphylococcus aureus [4]) was 4 µg/mL (≈ 6.41 µM). It also gave an MIC (Staphylococcus aureus [5]) of 4 µg/mL (≈ 6.41 µM), an MIC (Staphylococcus aureus [6]) of 8 µg/mL (≈ 12.8 µM) and an MIC (Staphylococcus aureus [7]) of 4 µg/mL (≈ 6.41 µM). For the same compound, the MIC (Escherichia coli) was 8 µg/mL (≈ 12.8 µM), the MIC (Candida albicans) was > 64 µg/mL and the MIC (Staphylococcus aureus [8]) was 4 µg/mL (≈ 6.41 µM).
`OC(Cn1cncn1)(Cn1cncn1)c1ccc(F)cc1F` [FLUCONAZOLE] was tested, and the MIC (Candida albicans) was 1 µg/mL (≈ 3.27 µM).
For `Cc1onc(-c2ccccc2)c1C(=O)N[C@@H]1C(=O)N2[C@@H]1SC(C)(C)[C@@H]2C(=O)O` [OXACILLIN], the MIC (Staphylococcus aureus [2]) was > 64 µg/mL, the MIC (Staphylococcus aureus [4]) was > 64 µg/mL and the MIC (Staphylococcus aureus [5]) was 1 µg/mL (≈ 2.49 µM). For the same compound, the MIC (Staphylococcus aureus [6]) was 1 µg/mL (≈ 2.49 µM).
`O=C(O)C(Cc1c[nH]c2ccccc12)N1C(=O)/C(=C/c2ccc3cc(OCc4ccccc4)ccc3c2)SC1=S` (centres undefined) was tested, and the MIC (Staphylococcus aureus [2]) was 8 µg/mL (≈ 14.2 µM), the MIC (Streptococcus mutans) was 8 µg/mL (≈ 14.2 µM) and the IC50 [3] was 0.82 µM. For the same compound, the MIC (Pseudomonas aeruginosa) was > 64 µg/mL, the MIC (Staphylococcus aureus [4]) was 8 µg/mL (≈ 14.2 µM) and the MIC (Staphylococcus aureus [5]) was 4 µg/mL (≈ 7.08 µM). The MIC (Staphylococcus aureus [6]) was 8 µg/mL (≈ 14.2 µM), the MIC (Escherichia coli) was 8 µg/mL (≈ 14.2 µM) and the MIC (Candida albicans) was > 64 µg/mL. The MIC (Staphylococcus aureus [8]) was 8 µg/mL (≈ 14.2 µM).
